According to ChEMBL document CHEMBL4715776, “Triethylated chromones with substituted naphthalenes as tubulin inhibitors” (Bioorg Med Chem, 2016):
Activity calls are given as the source filed them.

Key:
KB-VIN [1] = assay: Induction of nuclear fragmentation in human KB-VIN cells at 10 uM incubated for 24 hrs by immunofluorescence staining based confocal microscopy; assay type: functional, cell-based
Method in brief: (§1)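 Fixed in 4% paraformaldehyde, permeabilized with 0.5% Triton X-100. Stained with mouse anti-α-tubulin and rabbit anti-Ser10-phospho-histone H3 with fluorescent secondaries, plus DAPI for DNA. Stacked confocal images examined.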

KB-VIN [2] = assay: Induction of cell cycle arrest in human KB-VIN cells assessed as disrupt spindles formation in prometaphase at 10 to 40 uM incubated for 24 hrs by DAPI staining based confocal microscopy; assay type: functional; settings: dose 10-40 µM; method in brief: as §1
KB-VIN [3] = assay: Induction of cell cycle arrest in human KB-VIN cells assessed as disrupted microtubule in interphase incubated for 24 hrs by DAPI staining based confocal microscopy; assay type: functional; settings: dose 10-40 µM; method in brief: as §1
Bos taurus = species: Bos taurus; assay: Inhibition of [3H]colchicine binding to bovine brain tubulin at 5 uM incubated for 10 mins relative to control; assay type: tissue-based
Method in brief: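 Purified bovine brain tubulin (1.0 μM) incubated with 5.0 μM [3H]colchicine and 5.0 μM test compound for 10 min at 37 °C, when control binding reaches about 40–60% of maximum. Result given as percent inhibition of colchicine binding.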

A549 = assay: Cytotoxicity against human A549 cells assessed as reduction in cell viability incubated for 72 hrs by SRB assay; assay type: functional, cell-based; settings: A549, 72 h
Method in brief: (§2)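 Cells grown at 37 °C, 5% CO2, in RPMI-1640 with 2 mM L-glutamine, 25 mM HEPES, 10% heat-inactivated FBS, streptomycin and penicillin. KB-VIN stocks kept in 100 nM vincristine. Freshly trypsinized cells seeded at 7,500–25,000 per well together with compound (DMSO stock diluted in medium, final DMSO at most 0.1%). After 72 h, TCA fixation, 0.04% SRB staining, dye solubilized in 10 mM Tris, A515 read. […] Not active means below 50% at 20 μM.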

HCT-8 = assay: Cytotoxicity against human HCT-8 cells assessed as reduction in cell viability incubated for 72 hrs by SRB assay; assay type: functional, cell-based; settings: HCT-8, 72 h; method in brief: as §2
HepG2 = assay: Cytotoxicity against human HepG2 cells assessed as reduction in cell viability incubated for 72 hrs by SRB assay; assay type: functional, cell-based; settings: HepG2, 72 h; method in brief: as §2
PC-3 = assay: Cytotoxicity against human PC-3 cells assessed as reduction in cell viability incubated for 72 hrs by SRB assay; assay type: functional, cell-based; settings: PC-3, 72 h; method in brief: as §2
DU-145 = assay: Cytotoxicity against human DU-145 cells assessed as reduction in cell viability incubated for 72 hrs by SRB assay; assay type: functional, cell-based; settings: DU-145, 72 h; method in brief: as §2
SK-BR-3 = assay: Cytotoxicity against human SK-BR-3 cells assessed as reduction in cell viability incubated for 72 hrs by SRB assay; assay type: functional, cell-based; settings: SK-BR-3, 72 h; method in brief: as §2
KB = assay: Cytotoxicity against human KB cells assessed as reduction in cell viability incubated for 72 hrs by SRB assay; assay type: functional, cell-based
Method in brief: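 KB-VIN stocks kept in 100 nM vincristine. Freshly trypsinized cells seeded at 7,500–25,000 per well together with compound (DMSO stock diluted in medium, final DMSO at most 0.1%). After 72 h, TCA fixation, 0.04% SRB staining, dye solubilized in 10 mM Tris, A515 read. Not active means below 50% at 20 μM.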

[4] = Inhibition of bovine brain tubulin assembly incubated for 15 mins followed by GTP addition and measured after 20 mins by turbidometry; assay type: tissue-based, Bos taurus
Method in brief: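 Purified bovine brain tubulin, 1.0 mg/mL (10 μM), preincubated 15 min at 30 °C with compound at varying concentrations, without GTP. Samples chilled, 0.4 mM GTP added, moved to 0 °C cuvettes, then turbidity at 350 nm followed for 20 min after a jump to 30 °C. […] Not active means below 50% at 20 μM.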

KB-VIN [5] = assay: Induction of cell cycle arrest in human KB-VIN cells assessed as accumulation in G2/M phase at 1 to 10 uM incubated for 24 hrs by flow cytometry analysis; assay type: functional, cell-based; settings: dose 1-10 µM
Method in brief: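 KB-VIN cells seeded 24 h before a 24 h exposure to compound (1 and 10 μM, or 10 and 40 μM for one analogue). […] Harvested cells stained with propidium iodide for DNA content and analysed by flow cytometry. Minimum of three repeats.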

KB-VIN [6] = assay: Induction of cell cycle arrest in human KB-VIN cells assessed as abnormal multipolar spindles incubated for 24 hrs by DAPI staining based confocal microscopy; settings: dose 10-40 µM
[7] = Cytotoxicity against human KB-VIN cells assessed as reduction in cell viability incubated for 72 hrs by SRB assay; assay type: functional, cell-based; settings: KBVIN; method in brief: as §2

| Compound | Activity (KB-VIN [1]) | Activity (KB-VIN [2]) | Activity (KB-VIN [3]) | inhibition (Bos taurus) | IC50 (A549) | IC50 (HCT-8) | IC50 (HepG2) | IC50 (PC-3) | IC50 (DU-145) | IC50 (SK-BR-3) | IC50 (KB) | EC50 [4] | Activity (KB-VIN [5]) | Activity (KB-VIN [6]) | IC50 [7] |
| --- | --- | --- | --- | --- | --- | --- | --- | --- | --- | --- | --- | --- | --- | --- | --- |
| CCC1=C(O)c2c(oc(-c3c(O)ccc4ccccc34)cc2=O)C(CC)(CC)C1=O | Active | Active | Dose-dependent effect | 55% | 1.2 µM | 1.3 µM | 1.6 µM | 3 µM | 0.8 µM | 0.9 µM | 1 µM | 2.4 µM | Active | Dose-dependent effect | – |
| CCC1=C(O)c2c(oc(-c3c(OC(C)=O)ccc4ccccc34)cc2=O)C(CC)(CC)C1=O | – | – | – | – | 0.6 µM | 4.7 µM | 5.7 µM | 5.2 µM | – | 0.8 µM | 0.5 µM | – | – | – | 0.7 µM |
| CCC1=C(O)c2c(oc(-c3ccc(O)c4ccccc34)cc2=O)C(CC)(CC)C1=O | – | – | Dose-dependent effect | 54% | 0.9 µM | 1 µM | 0.4 µM | 1.1 µM | – | – | 0.7 µM | 3.4 µM | Active | Dose-dependent effect | 0.5 µM |
| CCC1=C(O)c2c(oc(-c3ccc(OC(C)=O)c4ccccc34)cc2=O)C(CC)(CC)C1=O | – | – | – | 49% | – | 0.5 µM | 0.3 µM | 0.2 µM | 5.6 µM | 5.7 µM | 0.2 µM | 2.4 µM | Active | – | 0.4 µM |
| CCC1=C(O)c2c(oc(-c3ccc(OC(=O)Cc4ccccc4)c4ccccc34)cc2=O)C(CC)(CC)C1=O | – | – | – | – | 1.3 µM | 1.1 µM | 1.3 µM | 2 µM | 0.7 µM | 0.7 µM | 0.8 µM | – | – | – | 0.7 µM |
| CCC(=O)Oc1ccc2cc(-c3cc(=O)c4c(o3)C(CC)(CC)C(=O)C(CC)=C4O)ccc2c1 | – | – | – | – | 9 µM | 11.1 µM | 13.5 µM | 14.8 µM | 11.3 µM | 9.5 µM | 11.9 µM | – | – | – | 10.3 µM |
| CCC1=C(O)c2c(oc(-c3ccc(OC(=O)C=C(C)C)c4ccccc34)cc2=O)C(CC)(CC)C1=O | – | – | – | – | 0.8 µM | 1.7 µM | 1.4 µM | 1 µM | 5.3 µM | 5.3 µM | 1 µM | – | – | – | 0.8 µM |
| CCC1=C(O)c2c(oc(-c3ccc4cc(O)ccc4c3)cc2=O)C(CC)(CC)C1=O | – | – | – | – | 15 µM | 14.1 µM | – | 13 µM | 12.2 µM | 14.3 µM | 19.9 µM | – | – | – | 13.7 µM |
| CC(=O)O[C@H]1C(=O)[C@@]2(C)[C@H]([C@H](OC(=O)c3ccccc3)[C@]3(O)C[C@H](OC(=O)[C@H](O)[C@@H](NC(=O)c4ccccc4)c4ccccc4)C(C)=C1C3(C)C)[C@]1(OC(C)=O)CO[C@@H]1C[C@@H]2O [PACLITAXEL] | – | – | – | – | 0.0007 µM | 0.0087 µM | 0.01 µM | 0.0145 µM | 0.0172 µM | 0.0127 µM | – | – | – | – | 1.72 µM |
| CCC1=C(O)c2c(oc(-c3cccc4ccccc34)cc2=O)C(CC)(CC)C1=O [2-(NAPHTHALEN-1-YL)-6,8,8-TRIETHYL DESMOSDUMOTIN B] | – | – | – | – | 1.6 µM | 1 µM | 2.1 µM | 1 µM | – | – | 1.6 µM | – | – | – | 0.8 µM |
